SMILES strings stand for the structures. Converted amounts (≈) assume the structure as drawn. A value given as a limit tells only on which side of the number the result lay.

For assay [1], the system named is Streptococcus pneumoniae. The assay can be described thus: Minimum inhibitory concentration against penicillin-susceptible Streptococcus pneumoniae UC9912; Range is from 0.5-1 ug/mL. It is filed as functional. The gist of the method:
(§1)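 Broth microdilution MIC following the NCCLS M7-A4 approved standard for dilution susceptibility testing of aerobically growing bacteria. The method is taken as accurate to within one dilution.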

Assay [2] has as its system Staphylococcus aureus. The assay can be described thus: Minimum inhibitory concentration against methicillin, ciprofloxacin, rifampin, imipenem-resistant Staphylococcus aureus UC12673. It is filed as functional. In short, it runs like this: (§2)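 MIC determined by standard broth microdilution following the NCCLS M7-A4 approved standard for dilution susceptibility testing of aerobically growing bacteria.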

The test system of assay [3] is Enterococcus faecalis. Nature of the assay: Minimum inhibitory concentration against Enterococcus faecalis UC9217; Range is from 2-4 ug/mL. It is filed as functional. The gist of the method: as §1
Assay [4] concerns Staphylococcus aureus. Nature of the assay: Minimum inhibitory concentration against methicillin-susceptible Staphylococcus aureus UC9213. Type of assay: functional. The gist of the method:
as §2

The test system of assay [5] is Haemophilus influenzae. Nature of the assay: Minimum inhibitory concentration against ampicillin-reisitant Haemophilus influenzae UC30063; Range is from 8-16 ug/mL. Type of assay: functional. The gist of the method:
as §1

Assay [6] relates to Staphylococcus epidermidis. The assay can be described thus: Minimum inhibitory concentration against methicillin-resistant Staphylococcus epidermidis UC12084; Range is from 1-2 ug/mL.
Assay [7] has as its system Enterococcus faecalis. The assay can be described thus: Minimum inhibitory concentration against Enterococcus faecalis UC9217. Type of assay: functional. In short, it runs like this:
as §1

The subject of assay [8] is Streptococcus pneumoniae. Nature of the assay: Minimum inhibitory concentration against penicillin-susceptible Streptococcus pneumoniae UC9912; Range is 1-2 ug/mL. Type of assay: functional. In short, it runs like this: as §1
Assay [9] concerns Haemophilus influenzae. Nature of the assay: Minimum inhibitory concentration against ampicillin-reisitant Haemophilus influenzae UC30063. It is filed as functional. In short, it runs like this:
as §1

Assay [10] has as its system Staphylococcus epidermidis. The assay can be described thus: Minimum inhibitory concentration against methicillin-resistant Staphylococcus epidermidis UC12084; Range is 1-2 ug/mL.
Assay [11] has as its system Staphylococcus aureus. Nature of the assay: Minimum inhibitory concentration against methicillin, ciprofloxacin, rifampin, imipenem-resistant Staphylococcus aureus UC12673; Range is 2-4 ug/mL. It is filed as functional. The gist of the method:
as §2

The test system of assay [12] is Escherichia coli. The assay can be described thus: Minimum inhibitory concentration against Escherichia coli UC6674. Type of assay: functional. In short, it runs like this:
as §1

Assay [13] relates to Staphylococcus aureus. The assay can be described thus: Minimum inhibitory concentration against methicillin-susceptible Staphylococcus aureus UC9213; Range is 2-4 ug/mL. It is filed as functional. In short, it runs like this:
as §2

Assay [14] concerns Streptococcus pneumoniae. Nature of the assay: Minimum inhibitory concentration against penicillin-susceptible Streptococcus pneumoniae UC9912; Range is 0.5-1 ug/mL. Type of assay: functional. In short, it runs like this:
as §1

Assay [15] has as its system Staphylococcus epidermidis. The assay can be described thus: Minimum inhibitory concentration against methicillin-resistant Staphylococcus epidermidis UC12084.
In assay [16] the test system is Escherichia coli. The assay can be described thus: Minimum inhibitory concentration against Escherichia coli UC6674; Range is 16-32 ug/mL. Type of assay: functional. In short, it runs like this:
as §1

Assay [17] deals with Streptococcus pneumoniae. Nature of the assay: Minimum inhibitory concentration against penicillin-susceptible Streptococcus pneumoniae UC9912. To be noted: Streptococcus pneumoniae; read-out: MIC. It is filed as functional. The gist of the method: as §1
Assay [18] relates to Enterococcus faecalis. The assay can be described thus: Minimum inhibitory concentration against Enterococcus faecalis UC9217; Range is 1-2 ug/mL. It is filed as functional. In short, it runs like this: as §1
The subject of assay [19] is Staphylococcus epidermidis. The assay can be described thus: Minimum inhibitory concentration against methicillin-resistant Staphylococcus epidermidis UC12084; Range is 0.5-1 ug/mL.
Assay [20] deals with Staphylococcus aureus. The assay can be described thus: Minimum inhibitory concentration against methicillin, ciprofloxacin, rifampin, imipenem-resistant Staphylococcus aureus UC12673; Range is 1-2 ug/mL. Type of assay: functional. The gist of the method: as §2
[21] abbreviates: Haemophilus influenzae, read-out: MIC.

With `CCC(=O)NC[C@H]1CN(c2cc(F)c(N3C[C@@H]4[C@@H](N)[C@@H]4C3)c(F)c2)C(=O)O1`, the MIC against Streptococcus pneumoniae [1] is 1 µg/mL (≈ 2.63 µM); against Staphylococcus aureus [2], 4 µg/mL (≈ 10.5 µM); against Enterococcus faecalis [3], 4 µg/mL (≈ 10.5 µM); against Staphylococcus aureus [4] it was 4 µg/mL (≈ 10.5 µM); against Haemophilus influenzae [5], 16 µg/mL (≈ 42.1 µM); in assay [6], 2 µg/mL (≈ 5.26 µM).

Regarding `CCC(=O)NC[C@H]1CN(c2cc(F)c(N3C[C@@H]4[C@H](C3)[C@H]4C(=O)O)c(F)c2)C(=O)O1`, the MIC in the assay on Enterococcus faecalis [7] amounted to 1 µg/mL (≈ 2.44 µM); against Staphylococcus aureus [2], 1 µg/mL (≈ 2.44 µM); against Staphylococcus aureus [4], 2 µg/mL (≈ 4.89 µM); against Streptococcus pneumoniae [8], 2 µg/mL (≈ 4.89 µM); in the assay with Haemophilus influenzae [9] (setting [21]), 8 µg/mL (≈ 19.5 µM); in [10], 2 µg/mL (≈ 4.89 µM).

On to `CC(=O)NC[C@H]1CN(c2cc(F)c(N3C[C@@H]4[C@H](C3)[C@H]4NC=O)c(F)c2)C(=O)O1`, for which the MIC against Staphylococcus aureus [11] is 4 µg/mL (≈ 10.1 µM); with Escherichia coli [12] it was more than 64 µg/mL; against Enterococcus faecalis [7] it was 2 µg/mL (≈ 5.07 µM); in the assay on Haemophilus influenzae [9] (setting [21]), 32 µg/mL (≈ 81.1 µM); against Staphylococcus aureus [13], 4 µg/mL (≈ 10.1 µM); against Streptococcus pneumoniae [14], 1 µg/mL (≈ 2.54 µM). For the same molecule, the MIC in [15] came out at 1 µg/mL (≈ 2.54 µM).

`CC(=O)NC[C@H]1CN(c2cc(F)c(N3C[C@@H]4[C@@H](N)[C@@H]4C3)c(F)c2)C(=O)O1` (stereo in doubt; 18b): the MIC amounted to 4 µg/mL (≈ 10.9 µM) against Staphylococcus aureus [11]; 32 µg/mL (≈ 87.3 µM) against Escherichia coli [16]; 0.5 µg/mL (≈ 1.36 µM) with Streptococcus pneumoniae [17]; 8 µg/mL (≈ 21.8 µM) against Haemophilus influenzae [9]; 2 µg/mL (≈ 5.46 µM) against Enterococcus faecalis [18]; 4 µg/mL (≈ 10.9 µM) in the assay on Staphylococcus aureus [13]. This molecule registered an MIC in assay [19] of 1 µg/mL (≈ 2.73 µM).

`CC(=O)NC[C@H]1CN(c2cc(F)c(N3C[C@@H]4[C@@H](O)[C@@H]4C3)c(F)c2)C(=O)O1`: the MIC was 2 µg/mL (≈ 5.44 µM) in the assay with Staphylococcus aureus [20]; more than 64 µg/mL against Escherichia coli [12]; 1 µg/mL (≈ 2.72 µM) in the assay with Streptococcus pneumoniae [17]; 16 µg/mL (≈ 43.6 µM) in the assay on Haemophilus influenzae [9] (setting [21]); 2 µg/mL (≈ 5.44 µM) with Enterococcus faecalis [18]; 4 µg/mL (≈ 10.9 µM) in the assay on Staphylococcus aureus [13]. This molecule came in with an MIC in assay [15] of 1 µg/mL (≈ 2.72 µM).
